Data on 10 molecules can be found in ChEMBL document CHEMBL1134644 (J Med Chem, 2001).

Assay [1] has as its target T1, Adenosine receptor A3 (Rattus norvegicus, UniProt P28647).
T1 sequence (P28647 whole entry): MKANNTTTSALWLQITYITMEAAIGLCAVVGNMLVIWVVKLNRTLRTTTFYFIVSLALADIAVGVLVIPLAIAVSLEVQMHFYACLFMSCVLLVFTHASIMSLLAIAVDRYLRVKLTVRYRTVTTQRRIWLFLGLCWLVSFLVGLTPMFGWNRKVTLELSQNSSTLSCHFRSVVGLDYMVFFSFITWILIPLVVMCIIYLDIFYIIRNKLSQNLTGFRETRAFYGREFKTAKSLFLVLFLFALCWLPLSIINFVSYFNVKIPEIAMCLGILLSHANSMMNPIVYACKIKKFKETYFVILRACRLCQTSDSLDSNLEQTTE
As to the kind of experiment: Binding affinity at rat adenosine A3 receptor in CHO cells. The class given is cell-based.

The next assay addresses T2, Adenosine receptor A1 (Rattus norvegicus, UniProt P25099).
T2 sequence (P25099 whole entry): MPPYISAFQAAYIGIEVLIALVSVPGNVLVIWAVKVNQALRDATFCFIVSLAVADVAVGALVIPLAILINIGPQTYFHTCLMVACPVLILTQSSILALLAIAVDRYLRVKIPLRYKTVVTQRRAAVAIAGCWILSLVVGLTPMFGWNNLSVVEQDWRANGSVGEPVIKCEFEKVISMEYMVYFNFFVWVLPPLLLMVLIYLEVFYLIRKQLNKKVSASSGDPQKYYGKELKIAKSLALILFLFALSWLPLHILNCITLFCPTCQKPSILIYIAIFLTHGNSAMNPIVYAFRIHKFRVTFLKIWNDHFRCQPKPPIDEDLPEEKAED
Kind of assay: Binding affinity at rat brain Adenosine A1 receptor. In a few lines: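 Rat cerebral cortex membranes labelled with [3H]R-PIA. Adenosine deaminase 3 units/mL present during membrane preparation, during a 30 min preincubation at 30 °C and during incubation. Filtration on GF/B filters. At least five competitor concentrations spanning 3 log units. […] Three independent experiments in duplicate.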

Assay [2] addresses T3, Adenosine receptor A3 (Homo sapiens, UniProt P0DMS8).
T3 sequence (P0DMS8 whole entry): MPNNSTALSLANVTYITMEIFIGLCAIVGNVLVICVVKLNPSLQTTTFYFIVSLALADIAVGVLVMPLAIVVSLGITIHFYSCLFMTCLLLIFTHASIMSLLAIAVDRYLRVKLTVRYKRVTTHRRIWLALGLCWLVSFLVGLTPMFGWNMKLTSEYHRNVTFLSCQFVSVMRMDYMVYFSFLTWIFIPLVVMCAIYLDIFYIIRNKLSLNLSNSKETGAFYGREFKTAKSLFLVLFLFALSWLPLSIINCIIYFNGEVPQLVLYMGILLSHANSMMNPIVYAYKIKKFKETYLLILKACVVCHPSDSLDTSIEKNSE
As to the kind of experiment: Binding affinity at wild-type Adenosine A3 receptor expressed in COS-7 cells. The class given is cell-based.

For assay [3], the target named is Adenosine receptor A3 (Homo sapiens, UniProt P0DMS8, H272E). Kind of assay: Binding affinity at Mutant (H272E) human adenosine A3 receptor expressed in COS-7 cells. It is filed as cell-based.
Chain of Adenosine receptor A3 (Homo sapiens, UniProt P0DMS8, H272E) (P0DMS8 whole entry H272E): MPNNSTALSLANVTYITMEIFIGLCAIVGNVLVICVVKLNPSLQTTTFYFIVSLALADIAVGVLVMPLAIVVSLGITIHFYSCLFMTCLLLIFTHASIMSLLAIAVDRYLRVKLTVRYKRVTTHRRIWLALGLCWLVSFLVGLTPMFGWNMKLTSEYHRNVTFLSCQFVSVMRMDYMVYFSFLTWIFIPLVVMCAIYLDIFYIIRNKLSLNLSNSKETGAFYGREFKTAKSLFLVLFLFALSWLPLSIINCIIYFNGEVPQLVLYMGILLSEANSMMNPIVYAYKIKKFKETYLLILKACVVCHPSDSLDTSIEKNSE
Assay [4] concerns the target T1, Adenosine receptor A3. Kind of assay: Binding affinity at rat adenosine A3 receptor in RBL-2H3 cells. The class given is cell-based. In a few lines: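 Rat A3 receptors endogenously expressed in RBL-2H3 cells; displacement of [125I]AB-MECA at 1 nM in 50 mM Tris, 10 mM Mg2+, 1 mM EDTA, pH 8.0. Nonspecific binding defined with 100 μM R-PIA. Filtration on GF/B filters. At least five competitor concentrations. IC50 by nonlinear regression, converted to Ki by Cheng–Prusoff (Kd 1.46 nM). Three independent experiments in duplicate.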

With `NCCNC(=O)[C@H]1O[C@@H](n2cnc3c(N)ncnc32)[C@H](O)[C@@H]1O`, the Ki – broadly, the dissociation constant of the complex between target and ligand, obtained from inhibition or displacement – was 14.7 µM at Adenosine receptor A3 [1] and greater than 10 µM at Adenosine receptor A1.

On to `N[C@H]1[C@@H](O)[C@H](n2cnc3c(NCc4cccc(I)c4)ncnc32)O[C@@H]1CO`, for which the Ki on Adenosine receptor A3 [2] stood at 0.87 µM; at Adenosine receptor A1, 8.1 µM; at Adenosine receptor A3 [3] it was 320 nM.

For `N[C@@H]1[C@@H](O)[C@H](n2cnc3c(NC4CCCC4)ncnc32)O[C@@H]1CO`, the Ki is 0.00054 µM on Adenosine receptor A3 [2], greater than 10 µM at Adenosine receptor A3 [4], greater than 10 µM on Adenosine receptor A1 and 0.19 nM at Adenosine receptor A3 [3].

Regarding `Nc1ncnc2c1ncn2[C@@H]1O[C@H](CO)[C@@H](O)[C@H]1N`, the Ki is 1000 µM at Adenosine receptor A3 [2], greater than 10 µM at Adenosine receptor A3 [4], greater than 10 µM at Adenosine receptor A1 and 301 nM at Adenosine receptor A3 [3].

For `Nc1nc(Cl)nc2c1ncn2[C@@H]1O[C@H](CO)[C@@H](O)[C@H]1O`, the results for the Ki at Adenosine receptor A3 [2] and at Adenosine receptor A3 [3] were 0.65 µM and 11600 nM, respectively.

Take `NC[C@H]1O[C@@H](n2cnc3c(N)ncnc32)[C@H](O)[C@@H]1O`: the Ki on Adenosine receptor A3 [2] is 1000 µM; at Adenosine receptor A3 [4] it was greater than 10 µM; on Adenosine receptor A1, greater than 10 µM; on Adenosine receptor A3 [3] it was 425 nM.

`Nc1ncnc2c1ncn2[C@@H]1O[C@H](CO)[C@@H](N)[C@H]1O`: the Ki on Adenosine receptor A3 [2] is 0.442 µM; on Adenosine receptor A3 [4] it was 84 µM; at Adenosine receptor A1, greater than 10 µM; at Adenosine receptor A3 [3] it was 75 nM.

In the case of `N=C(N)N[C@H]1[C@@H](O)[C@H](n2cnc3c(N)ncnc32)O[C@@H]1CO`, the Ki is 0.13 µM on Adenosine receptor A3 [2], greater than 10 µM on Adenosine receptor A1 and 33.3 nM at Adenosine receptor A3 [3].

Turning to `CNC(=O)[C@@H]1C[C@H](N)[C@H](n2cnc3c(NCc4cccc(I)c4)nc(Cl)nc32)O1`, the Ki is 0.0046 µM at Adenosine receptor A3 [2], 3.4 µM at Adenosine receptor A3 [1], 6.69 µM at Adenosine receptor A1 and 2.3 nM at Adenosine receptor A3 [3].

In the case of `Nc1nc2ccc(Cl)cc2c2nc(-c3ccco3)nn12` [CGS-15943], the results for the Ki at Adenosine receptor A3 [2] and at Adenosine receptor A3 [3] were 0.253 µM and 3260 nM, respectively.
